Assay results pooled from the literature.
Each line is one published result; the experiments were not run side by side.
Effect on: cell growth or viability

CONC(=O)c1cccc2c1cc(C)n2-c1nc2c(c(NCc3ccccc3)n1)CCCN2  IC50 (ARP-1; 72 h): 2.1 µM
CC(C)c1cccc(C(C)C)c1N=C1C(=O)Nc2ccccc21  IC50 (B16; MTT; 48 h): 6.88 µM
FC(F)(F)c1cc(OCc2cc(-c3ccc(Cl)cc3Cl)no2)c2ccccc2n1  IC50 (Z-138; MTS; 72 h): > 100 µM
Cc1cc2c(C(N)=O)cccc2n1-c1nc2c(c(NCc3ccccc3)n1)CCCN2  IC50 (BXPC-3; 72 h): 0.8 µM
O=c1cc(OCc2cc(-c3ccc(Cl)cc3Cl)no2)c2ccccc2o1  IC50 (Z-138; MTS; 72 h): > 100 µM
O=C1Nc2ccccc2C1=Nc1cccc(Cl)c1  IC50 (B16; MTT; 48 h): > 100 µM
N#Cc1ccc(-c2cc(COc3cc(C(F)(F)F)nc4ccccc34)on2)cc1  IC50 (Z-138; MTS; 72 h): 36.7 µM
Cc1nn(-c2ccc(S(=O)(=O)N3CCN(C)CC3)cc2)c2nn3nnnc3nc12  IC50 (DLD-1; MTT): 0.08 µM
O=C1C(=Nc2ccccc2I)c2ccccc2N1Cc1ccc(Br)cc1  IC50 (B16; MTT; 48 h): 15.2 µM
c1ccc(-c2cc(CNc3cccc4cccnc34)on2)cc1  IC50 (Z-138; MTS; 72 h): 35.3 µM
Cc1nc(Nc2ncc(C(=O)Nc3c(C)cccc3Cl)s2)cc(N2CC[C@H](O)C2)n1  IC50 (Granta-519; ATP luminescence; 72 h): > 10 µM
O=C(CSc1nc2ccccc2s1)N/N=C/c1ccc(OCC(=O)Nc2cccc([N+](=O)[O-])c2)cc1  IC50 (Z-138; MTS; 72 h): > 100 µM
FC(F)(F)c1cc(OCc2cc(-c3ccccn3)no2)c2ccccc2n1  IC50 (Z-138; MTS; 72 h): > 100 µM
Cc1cc2c(C(=O)O)cccc2n1-c1nc2c(c(NCc3ccccc3)n1)CCCN2  IC50 (BXPC-3; 72 h): 0.7 µM
O=C(CSc1nc2ccccc2s1)N/N=C/c1ccc(OCC(=O)Nc2ccc([N+](=O)[O-])cc2)cc1  IC50 (Z-138; MTS; 72 h): 3.75 µM
O=C1Nc2ccccc2C1=Nc1ccccc1I  IC50 (B16; MTT; 48 h): 7.38 µM
O=C(CSc1nc2ccccc2s1)N/N=C/c1ccc(OCC(=O)Nc2cccc(Cl)c2)cc1  IC50 (Z-138; MTS; 72 h): > 100 µM
O=C1C(=Nc2ccccc2I)c2ccccc2N1Cc1cccc(Cl)c1  IC50 (B16; MTT; 48 h): 5.86 µM
O=c1cc(OCc2cc(-c3ccc(C(F)(F)F)cc3)no2)c2ccccc2o1  IC50 (Z-138; MTS; 72 h): > 100 µM
Cc1ccc(CN2C(=O)C(=Nc3cccc(Cl)c3)c3ccccc32)cc1  IC50 (B16; MTT; 48 h): 1.49 µM
CN1CCC(NC2CCc3[nH]c4c(C(N)=O)ccc(-c5ccccc5Cl)c4c3C2)CC1 (stereo not drawn)  IC50 (BXPC-3; 96 h): 0.0347 µM
